For data set [1], the target named is T1, Amyloid-beta precursor protein (Homo sapiens, UniProt P05067). The data set is described as follows: Inhibition constant for aggregates of amyloid beta compared to [125I]IMSB. An outline of the steps:
(§1)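 Aβ(1-40) or Aβ(1-42) aggregated at 0.5 or 0.25 mg/mL respectively in pH 7.4 buffer (10 mM sodium phosphate, 1 mM EDTA), 37 °C, 36-42 h with shaking. Competition against ¹²⁵I radioligand with fibrils 10-50 nM (final), 10% EtOH, 1 mL. Incubation 3 h room temperature. Bound ligand collected by GF/B filtration, γ-counted. Ki by nonlinear regression. Mean ± SEM, three experiments in duplicate.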

The subject of data set [2] is Mus musculus. The data set is described as follows: Biodistribution was measured in mice lung 5 minutes after intravenous injection of [125I]-labeled styrylbenzene. In kind it is ADME, organism-based. The conditions noted are these: in vivo. The method, boiled down: (§2)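 ICR mice (2-3 months old, 20-30 g) under ether anesthesia received 5-10 µCi ¹²⁵I tracer in 0.15 mL saline by tail-vein injection. Animals were killed by cardiac excision at set times post-injection. Organs were removed, weighed and γ-counted. Values are % dose per organ against diluted injectate aliquots, taking blood and muscle as 7% and 40% of body weight. Mean of 3-4 mice ± SD.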

Data set [3] deals with Mus musculus. Put plainly: Biodistribution was measured in mice brain 60 minutes after intravenous injection of [125I]-labeled styrylbenzene. In kind it is ADME, organism-based. Conditions: in vivo, 1 h. The method, boiled down: as §2
In data set [4] the test system is Mus musculus. Put plainly: Biodistribution was measured in mice blood 60 minutes after intravenous injection of [125I]-labeled styrylbenzene. The class given is ADME, organism-based. Conditions: in vivo, 1 h. An outline of the steps:
as §2

In data set [5] the test system is Mus musculus. Put plainly: Biodistribution was measured in mice heart 30 minutes after intravenous injection of [125I]-labeled styrylbenzene. The class given is ADME, organism-based. The conditions noted are these: in vivo, 0.5 h. The method, boiled down: as §2
The subject of data set [6] is Mus musculus. Put plainly: Biodistribution was measured in mice brain 30 minutes after intravenous injection of [125I]-labeled styrylbenzene. The class given is ADME, organism-based. Conditions: in vivo, 0.5 h. An outline of the steps: as §2
In data set [7] the test system is Mus musculus. The data set is described as follows: Biodistribution was measured in mice heart 5 minutes after intravenous injection of [125I]-labeled styrylbenzene. The conditions noted are these: in vivo. The class given is ADME, organism-based. The method, boiled down: as §2
The test system of data set [8] is Mus musculus. The data set is described as follows: Biodistribution was measured in mice kidney 60 minutes after intravenous injection of [125I]-labeled styrylbenzene. The conditions noted are these: in vivo, 1 h. In kind it is ADME, organism-based. The method, boiled down:
as §2

Data set [9] relates to Mus musculus. Put plainly: Biodistribution was measured in mice spleen 60 minutes after intravenous injection of [125I]-labeled styrylbenzene. The class given is ADME, organism-based. Conditions: in vivo, 1 h. An outline of the steps: (§3)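 ICR mice (2-3 months old, 20-30 g) under ether anesthesia; 0.15 mL saline containing 5-10 µCi ¹²⁵I tracer injected into tail vein. Sacrifice by cardiac excision at set times; organs removed, weighed, γ-counted. Expressed as % dose per organ versus diluted aliquots of injectate. Mean of three or four mice ± SD.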

The test system of data set [10] is Mus musculus. Put plainly: Biodistribution was measured in mice lung 30 minutes after intravenous injection of [125I]-labeled styrylbenzene. The class given is ADME, organism-based. Conditions: in vivo, 0.5 h. An outline of the steps: as §2
In data set [11] the test system is Mus musculus. Put plainly: Biodistribution was measured in mice muscle 5 minutes after intravenous injection of [125I]-labeled styrylbenzene. The class given is ADME, organism-based, Muscle tissue. The conditions noted are these: in vivo. An outline of the steps: as §2
Data set [12] deals with Mus musculus. Put plainly: Biodistribution was measured in mice skin 30 minutes after intravenous injection of [125I]-labeled styrylbenzene. The conditions noted are these: in vivo, 0.5 h. In kind it is ADME, organism-based, Zone of skin. The method, boiled down:
as §2

Data set [13] concerns Mus musculus. Put plainly: Biodistribution was measured in mice liver 60 minutes after intravenous injection of [125I]-labeled styrylbenzene. In kind it is ADME, organism-based. The conditions noted are these: in vivo, 1 h. An outline of the steps:
as §2

Data set [14] has as its system Mus musculus. The data set is described as follows: Biodistribution was measured in mice liver 5 minutes after intravenous injection of [125I]-labeled styrylbenzene. The class given is ADME, organism-based. The conditions noted are these: in vivo. An outline of the steps:
as §2

The test system of data set [15] is Mus musculus. The data set is described as follows: Biodistribution was measured in mice spleen 5 minutes after intravenous injection of [125I]-labeled styrylbenzene. In kind it is ADME, organism-based. The conditions noted are these: in vivo. The method, boiled down:
as §3

Data set [16] relates to Mus musculus. Put plainly: Biodistribution was measured in mice spleen 30 minutes after intravenous injection of [125I]-labeled styrylbenzene. The class given is ADME, organism-based. Conditions: in vivo, 0.5 h. An outline of the steps: as §3
The test system of data set [17] is Mus musculus. Put plainly: Biodistribution was measured in mice skin 60 minutes after intravenous injection of [125I]-labeled styrylbenzene. The class given is ADME, organism-based, Zone of skin. Conditions: in vivo, 1 h. An outline of the steps:
as §2

Data set [18] deals with Mus musculus. Put plainly: Biodistribution was measured in mice muscle 60 minutes after intravenous injection of [125I]-labeled styrylbenzene. The class given is ADME, organism-based, Muscle tissue. The conditions noted are these: in vivo, 1 h. An outline of the steps: as §2
Data set [19] relates to Mus musculus. Put plainly: Biodistribution was measured in mice muscle 30 minutes after intravenous injection of [125I]-labeled styrylbenzene. The class given is ADME, organism-based, Muscle tissue. Conditions: in vivo, 0.5 h. The method, boiled down:
as §2

Data set [20] concerns Mus musculus. Put plainly: Biodistribution was measured in mice blood 5 minutes after intravenous injection of [125I]-labeled styrylbenzene. The class given is ADME, organism-based. Conditions: in vivo. An outline of the steps:
as §2

Data set [21] concerns Mus musculus. Put plainly: Biodistribution was measured in mice heart 60 minutes after intravenous injection of [125I]-labeled styrylbenzene. Conditions: in vivo, 1 h. In kind it is ADME, organism-based. The method, boiled down: as §2
Data set [22] has as its system Mus musculus. Put plainly: Biodistribution was measured in mice lung 60 minutes after intravenous injection of [125I]-labeled styrylbenzene. The class given is ADME, organism-based. The conditions noted are these: in vivo, 1 h. An outline of the steps:
as §2

The test system of data set [23] is Mus musculus. Put plainly: Biodistribution was measured in mice skin 5 minutes after intravenous injection of [125I]-labeled styrylbenzene. In kind it is ADME, organism-based, Zone of skin. Conditions: in vivo. The method, boiled down:
as §2

Data set [24] deals with Mus musculus. Put plainly: Biodistribution was measured in mice brain 5 minutes after intravenous injection of [125I]-labeled styrylbenzene. The class given is ADME, organism-based. Conditions: in vivo. The method, boiled down:
as §2

Data set [25] deals with Mus musculus. Put plainly: Biodistribution was measured in mice kidney 30 minutes after intravenous injection of [125I]-labeled styrylbenzene. The class given is ADME, organism-based. The conditions noted are these: in vivo, 0.5 h. An outline of the steps: as §2
For data set [26], the system named is Mus musculus. Put plainly: Biodistribution was measured in mice kidney 5 minutes after intravenous injection of [125I]-labeled styrylbenzene. Conditions: in vivo. The class given is ADME, organism-based. An outline of the steps:
as §2

In data set [27] the target is T1, Amyloid-beta precursor protein. The data set is described as follows: Inhibition constant for amyloid beta compared to [125I]TZDM. The method, boiled down: as §1
Data set [28] concerns Mus musculus. Put plainly: Biodistribution was measured in mice blood 30 minutes after intravenous injection of [125I]-labeled styrylbenzene. In kind it is ADME, organism-based. Conditions: in vivo, 0.5 h. An outline of the steps: as §2
The test system of data set [29] is Mus musculus. Put plainly: Biodistribution was measured in mice liver 30 minutes after intravenous injection of [125I]-labeled styrylbenzene. The class given is ADME, organism-based. Conditions: in vivo, 0.5 h. An outline of the steps:
as §2

Several values for one entry are separate records, joined by “and”; a condition that tells them apart may be missing. Equal values may be shown once. Bounds are passed on as bounds.

The term Ki denotes a measure of affinity in units of concentration, obtained from inhibition or displacement.

T1 sequence (P05067 whole entry): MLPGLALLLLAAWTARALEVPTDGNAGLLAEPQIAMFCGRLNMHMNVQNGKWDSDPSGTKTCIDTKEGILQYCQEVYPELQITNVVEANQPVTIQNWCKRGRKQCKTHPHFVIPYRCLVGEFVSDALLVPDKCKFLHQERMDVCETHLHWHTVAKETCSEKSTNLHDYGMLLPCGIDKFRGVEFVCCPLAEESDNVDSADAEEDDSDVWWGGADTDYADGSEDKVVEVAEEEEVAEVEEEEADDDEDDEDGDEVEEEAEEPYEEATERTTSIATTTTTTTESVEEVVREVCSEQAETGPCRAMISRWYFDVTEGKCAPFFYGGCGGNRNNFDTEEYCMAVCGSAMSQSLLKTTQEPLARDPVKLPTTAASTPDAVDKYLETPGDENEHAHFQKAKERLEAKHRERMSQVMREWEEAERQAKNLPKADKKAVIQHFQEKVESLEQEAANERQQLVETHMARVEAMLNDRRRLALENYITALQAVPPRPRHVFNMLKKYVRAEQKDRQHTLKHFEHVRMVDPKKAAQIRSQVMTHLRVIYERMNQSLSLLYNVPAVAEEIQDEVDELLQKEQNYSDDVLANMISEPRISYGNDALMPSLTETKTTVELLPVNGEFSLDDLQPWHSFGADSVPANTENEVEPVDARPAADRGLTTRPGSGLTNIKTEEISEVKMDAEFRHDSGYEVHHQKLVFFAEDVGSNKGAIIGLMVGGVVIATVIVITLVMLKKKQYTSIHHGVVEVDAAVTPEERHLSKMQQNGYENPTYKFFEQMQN

`CN(C)c1ccc(-c2nc3ccc(Br)cc3s2)cc1`: the inhibition constant Ki in data set [1] is over 3000 nM.

With `COc1ccc(/C=C/c2ccc(/C=C/c3ccc(OC)c(C(=O)O)c3)c(I)c2)cc1C(=O)O`, the Dose/organ in the data set on Mus musculus [2] is recorded as 0.89%; in the data set on Mus musculus [3], 0.02%; in the data set on Mus musculus [4], 2.17%; with Mus musculus [5] it was 0.18%; in the data set on Mus musculus [6] it was 0.03%; in the data set with Mus musculus [7], 0.43%. The Dose/organ with Mus musculus [8] is on record as 0.23%; in the data set on Mus musculus [9] it was 0.03%; in the data set with Mus musculus [10], 0.31%; with Mus musculus [11] it was 3.16%; in the data set on Mus musculus [12], 1.44%; with Mus musculus [13] it was 6.14%. Moreover, the Dose/organ in the data set with Mus musculus [14] was determined as 47.85%; in the data set with Mus musculus [15] it was 0.17%; in the data set on Mus musculus [16], 0.07%; with Mus musculus [17] it was 1.02%; with Mus musculus [18] it was 1.3%; in the data set with Mus musculus [19], 1.82%. Besides, the Dose/organ in the data set on Mus musculus [20] was determined as 22.52%; in the data set on Mus musculus [21], 0.12%; in the data set on Mus musculus [22] it was 0.16%; with Mus musculus [23], 1.56%; in the data set with Mus musculus [24], 0.14%; with Mus musculus [25] it was 0.46%. The Dose/organ was determined as 1.31% in the data set with Mus musculus [26], 5.19% in the data set with Mus musculus [28] and 24.47% in the data set with Mus musculus [29]. Further, the Ki in data set [1] was 0.17 nM and 0.8 nM; in [27], over 1000 nM.

On to `CN1CCN(c2ccc(-c3nc4ccc(Br)cc4s3)cc2)CC1`, for which, in data set [1], the Ki is over 2400 nM.

The values above are taken from ChEMBL document CHEMBL1134439, “Radioiodinated styrylbenzenes and thioflavins as probes for amyloid aggregates” (J Med Chem, 2001).
